Results: ChEMBL document CHEMBL1135804, “Beta-strand mimicking macrocyclic amino acids: templates for protease inhibitors with antiviral activity” (J Med Chem, 2002)
pIC50, pKi: −log10 of the molar value.

Legend:
[1] = The Water-octanol distribution coefficient at pH6.5; assay type: physicochemical; details: pH 6.5, read-out: Log D6.5
In short: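 Value computed by a cited calculation method at pH 6.5, not measured experimentally.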

[2] = molecular target: Human immunodeficiency virus type 1 protease (Human immunodeficiency virus 1, UniProt Q72874); test: Inhibitory activity against HIV-1 protease
MT2 = test: Concentration required to produce 50% reduction in virion associated RT activity in HIV-1 infected MT2 cells; assay type: functional, cell-based; details: Homo sapiens
In short: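 MT2 cells (5 × 10⁴ per 0.25 mL RF10, RPMI-1640-based) given compound (diluted from 20 mM stock in 60% ethanol), then immediately HIV-1 strain #237288 at 200 TCID₅₀; 37 °C, 5% CO₂, 6–7 days; duplicates. Supernatant virus PEG-precipitated, virion-associated RT activity counted by scintillation; % inhibition versus virus-only controls; IC50 = 50% RT reduction.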

Row | SMILES | logD [1] | pKi [2] | pIC50 (MT2)
1 | CCCOC[C@@H]1NC(=O)[C@@H](NC(=O)OC(C)(C)C)CCCCOc2ccc(cc2)C[C@@H]([C@H](O)CN(CCC(C)C)S(=O)(=O)c2ccc(NC(C)=O)cc2)NC1=O | 3.6 | 7.35 | 6.08
2 | CCCOC[C@@H]1NC(=O)[C@@H](N)CCCCOc2ccc(cc2)C[C@@H]([C@H](O)CN(CCC(C)C)S(=O)(=O)c2ccc(N)cc2)NC1=O | 0.5 | 7.35 | < 5.00
3 | CC(C)CN(C[C@@H](O)[C@H](Cc1ccccc1)NC(=O)O[C@H]1CCOC1)S(=O)(=O)c1ccc(N)cc1 |  |  | 7.52
4 | CC(C)CCN(C[C@@H](O)[C@@H]1Cc2ccc(cc2)OCCCC[C@H](N)C(=O)N[C@@H](C(C)C)C(=O)N1)S(=O)(=O)c1ccc(N)cc1 | 1 | 9.05 | < 5.00
5 | CC(=O)N[C@@H](CO)C(=O)N[C@H]1CCCCOc2ccc(cc2)C[C@@H]([C@H](O)CN(CCC(C)C)S(=O)(=O)c2ccc(N)cc2)NC(=O)[C@H](C(C)C)NC1=O | 0.4 | 9.47 | < 5.00
6 | CC(=O)Nc1ccc(S(=O)(=O)N(CCC(C)C)C[C@@H](O)[C@@H]2Cc3ccc(cc3)OCCCC[C@H](NC(=O)OC(C)(C)C)C(=O)N[C@@H](C(C)C)C(=O)N2)cc1 | 4.1 | 8.70 | 6.75
7 | CCCCC(=O)N[C@H]1CCCCOc2ccc(cc2)C[C@@H]([C@H](O)CN(CCC(C)C)S(=O)(=O)c2ccc(NC(C)=O)cc2)NC(=O)[C@H](CCCC)NC1=O | 4.6 |  | 6.24
8 | CCCC[C@@H]1NC(=O)[C@@H](NC(=O)OC(C)(C)C)CCCCOc2ccc(cc2)C[C@@H]([C@H](O)CN(CCC(C)C)S(=O)(=O)c2ccc(NC(C)=O)cc2)NC1=O | 4.8 | 8.12 | 6.41
9 | CCCC[C@@H]1NC(=O)[C@@H](NC(=O)[C@@H](N)CO)CCCCOc2ccc(cc2)C[C@@H]([C@H](O)CN(CCC(C)C)S(=O)(=O)c2ccc(N)cc2)NC1=O | 0.6 | 8.52 | < 5.00
10 | CCCC[C@@H]1NC(=O)[C@@H](NC(=O)[C@H](CO)NC(=O)OC(C)(C)C)CCCCOc2ccc(cc2)C[C@@H]([C@H](O)CN(CCC(C)C)S(=O)(=O)c2ccc(NC(C)=O)cc2)NC1=O | 3 | 7.92 | 5.59
11 | CCCC[C@@H]1NC(=O)[C@@H](N)CCCCOc2ccc(cc2)C[C@@H]([C@H](O)CN(CCC(C)C)S(=O)(=O)c2ccc(N)cc2)NC1=O | 1.7 | 9.51 | 5.16
12 | CCCC[C@@H]1NC(=O)[C@@H](NC(C)=O)CCCCOc2ccc(cc2)C[C@@H]([C@H](O)CN(CCC(C)C)S(=O)(=O)c2ccc(N)cc2)NC1=O | 3 | 8.55 | 6.04
